The values that follow come from ChEMBL document CHEMBL2176974, “A bactericidal guanidinomethyl biaryl that alters the dynamics of bacterial FtsZ polymerization” (J Med Chem, 2012).

Positions count from the first letter of the chain named. In brackets after ≈: the same amount, converted by molar mass. Activity calls are given as the source filed them. The calls are words filed in the database; no cut-off is given here.

The test system of one assay is Enterococcus faecalis. As to the kind of experiment: Stimulation of Enterococcus faecalis FtsZ self-polymerization by microtiter plate-based light scattering assay.
In assay [1] the test system is Staphylococcus aureus. As to the kind of experiment: Antimicrobial activity against methicillin-resistant Staphylococcus aureus Mu3 incubated for 24 hrs by broth microdilution method. It is filed as functional. The conditions noted are these: Mu3, 24 h. On the technique in general: Broth dilution looks for growth in wells or tubes with falling amounts of substance.

In assay [2] the target is T1, Cell division protein FtsZ (Escherichia coli K-12) (UniProt P0A9A6).
T1 sequence (whole entry): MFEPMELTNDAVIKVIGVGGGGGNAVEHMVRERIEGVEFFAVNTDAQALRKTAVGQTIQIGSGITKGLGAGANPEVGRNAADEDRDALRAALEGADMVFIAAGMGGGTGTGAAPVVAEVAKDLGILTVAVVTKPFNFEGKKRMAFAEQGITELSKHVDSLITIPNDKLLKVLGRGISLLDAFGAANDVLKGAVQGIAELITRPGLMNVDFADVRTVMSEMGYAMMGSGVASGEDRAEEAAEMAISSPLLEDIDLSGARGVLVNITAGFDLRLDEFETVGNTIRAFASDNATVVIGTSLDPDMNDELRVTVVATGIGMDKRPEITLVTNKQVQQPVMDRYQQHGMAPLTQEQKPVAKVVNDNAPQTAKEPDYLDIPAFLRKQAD
As to the kind of experiment: Stimulation of Escherichia coli FtsZ self-polymerization by microtiter plate-based light scattering assay.

For assay [3], the system named is Staphylococcus aureus. As to the kind of experiment: Antimicrobial effect against 3x10^9 CFU/ml methicillin-sensitive Staphylococcus aureus 8325-4 at 4 to 32 times MIC assessed as incidence of colonies growth measured after 24 incubation by large inoculation approach based drug resistance detection method. It counts as functional, organism-based. In outline:
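Inoculum count checked on nonselective plates. Incubated at 37 °C and examined after 24 h and daily thereafter. Mutation frequency = colonies on selective plates / total bacteria plated.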

Assay [4] in a line: Selectivity index, ratio of Kd for Enterococcus faecalis FtsZ to Kd for Staphylococcus aureus FtsZ. The essentials:
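Buffer was 50 mM Tris·HCl pH 7.4, 50 mM KCl, 2 mM magnesium acetate. Kd came from nonlinear least-squares fits, and the index is the ratio of the two Kd values.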

The subject of assay [5] is T2, Cell division protein FtsZ (Staphylococcus aureus), P0A031 [G196A].
T2 sequence (whole entry): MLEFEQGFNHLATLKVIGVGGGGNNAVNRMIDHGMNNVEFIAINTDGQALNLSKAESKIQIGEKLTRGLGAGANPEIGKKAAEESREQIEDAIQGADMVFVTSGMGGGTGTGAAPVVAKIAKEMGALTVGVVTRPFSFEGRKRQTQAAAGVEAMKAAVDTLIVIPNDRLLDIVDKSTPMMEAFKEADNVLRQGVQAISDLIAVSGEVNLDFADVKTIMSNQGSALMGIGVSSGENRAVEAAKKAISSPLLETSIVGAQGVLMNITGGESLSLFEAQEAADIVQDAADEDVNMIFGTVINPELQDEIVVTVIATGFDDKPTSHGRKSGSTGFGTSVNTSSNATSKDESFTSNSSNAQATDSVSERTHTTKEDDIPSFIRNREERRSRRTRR
The assay is described as follows: Binding affinity to Staphylococcus aureus FtsZ G196A mutant self-polymerization at 20 ug/mL by microtiter plate-based light scattering assay.

Assay [6] deals with Cell division protein FtsZ (Staphylococcus aureus, UniProt P0A031, I228R). The assay is described as follows: Binding affinity to Staphylococcus aureus FtsZ I228R mutant expressed in Escherichia coli BL21 (DE3) at 25 degC by fluorescence anisotropy assay. The essentials:
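Purified SaFtsZ mutant protein (0–25 μM) mixed with 5 μM compound in 50 mM Tris·HCl pH 7.4, 50 mM KCl, 2 mM magnesium acetate. After 5 min at 25 °C, steady-state fluorescence anisotropy read at excitation 245 / emission 318 nm, G-factor corrected, triplicate. Kd from nonlinear least-squares fit.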

The test system of assay [7] is Staphylococcus aureus. As to the kind of experiment: Potency index, ratio of erythromycin to compound bactericidal effect in methicillin-sensitive Staphylococcus aureus 8325-4 at 8 times MIC by time kill study. It counts as functional.
In assay [8] the target is Tubulin beta chain (Sus scrofa) (UniProt P02554). The assay is described as follows: Effect on MAP-rich pig beta-tubulin polymerization at 40 ug/mL by microtiter plate-based light scattering assay. In outline:
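MAP-rich porcine tubulin (70% β-tubulin, 30% MAPs) at 2 mg/mL with 1 mM GTP. Buffer was 80 mM PIPES·NaOH pH 7.0, 2 mM MgCl₂, 1 mM EGTA. Light scattering was followed as A340 continuously at 37 °C for 60 min, against a DMSO vehicle.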

Assay [9] relates to T3, Cell division protein FtsZ (Staphylococcus aureus), P0A031 [E185A].
T3 sequence (whole entry): T2 sequence (whole entry) with E185A, A196G
The assay is described as follows: Binding affinity to Staphylococcus aureus FtsZ E185A mutant self-polymerization at 20 ug/mL by microtiter plate-based light scattering assay.

Assay [10] concerns the target T4, Cell division protein FtsZ (Staphylococcus aureus) (UniProt P0A031).
T4 sequence (whole entry): T2 sequence (whole entry) with A196G
As to the kind of experiment: Stimulation of Staphylococcus aureus FtsZ assembly and bundling at 20 ug/mL by transmission electron microscopy. The essentials:
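SaFtsZ polymerized with 20 μg/mL compound under light-scattering assay conditions (10 μM protein, 1 mM GTP, 1 mM CaCl2, pH 7.4). Reaction diluted 1:10 in polymerization buffer, applied to glow-discharged Formvar/carbon grids, negatively stained with 1% phosphotungstic acid for 1 min, and imaged by TEM at 80 kV.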

Assay [11] deals with Cell division protein FtsZ (Staphylococcus aureus, UniProt P0A031, G196A). As to the kind of experiment: Binding affinity to Staphylococcus aureus FtsZ G196A mutant expressed in Escherichia coli BL21 (DE3) at 25 degC by fluorescence anisotropy assay. (Fluorescence polarisation rises when a labelled molecule tumbles more slowly, as on binding a larger partner.)

Chain of Tubulin beta chain (Sus scrofa) (P02554 whole entry): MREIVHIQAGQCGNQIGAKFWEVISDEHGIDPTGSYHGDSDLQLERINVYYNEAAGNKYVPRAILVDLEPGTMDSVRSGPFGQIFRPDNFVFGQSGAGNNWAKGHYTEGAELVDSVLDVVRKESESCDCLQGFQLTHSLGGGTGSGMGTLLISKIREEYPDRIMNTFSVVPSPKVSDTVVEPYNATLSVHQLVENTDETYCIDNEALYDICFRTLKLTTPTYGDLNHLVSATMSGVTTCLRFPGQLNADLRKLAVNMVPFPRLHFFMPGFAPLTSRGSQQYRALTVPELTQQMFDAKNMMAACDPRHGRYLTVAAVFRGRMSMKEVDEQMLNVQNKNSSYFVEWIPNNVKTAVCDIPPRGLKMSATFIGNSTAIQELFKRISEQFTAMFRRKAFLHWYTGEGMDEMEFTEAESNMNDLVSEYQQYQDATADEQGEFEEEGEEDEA

As for `CC(C)(C)c1ccc(-c2cccc(CNC(=N)N)c2)cc1`, the Activity result (in the assay on Enterococcus faecalis; in [2]) was “Dose-dependent effect” in each case. Inhibition of growth against Staphylococcus aureus [1] (MIC) required 1 µg/mL (≈ 3.55 µM). Also, the outcome (in the assay on Staphylococcus aureus [3]; in [5]; in assay [10]) was Active. Moreover, the Ratio was 6 in [4] and over 1000 in the assay with Staphylococcus aureus [7]. Further, the figures for the equilibrium dissociation constant (Kd) in [6] and in assay [11] were 32.9 µM and 5 µM, respectively. For the same compound, the outcome in assay [8] and in assay [9] was inactive.
